This is an account of results in ChEMBL document CHEMBL1132694, “Discovery and structure-activity relationships of imidazole-containing tetrahydrobenzodiazepine inhibitors of farnesyltransferase” (J Med Chem, 1999).

Experiment [1] deals with T1, Protein farnesyltransferase (Homo sapiens, UniProt P49354+P49356). The experiment in a line: Inhibition of human purified recombinant farnesyltransferase (hFT) at 90 uM. The format is protein-complex assay.
The subject of experiment [2] is Mus musculus. Description: In vivo antitumor activity against Rat-1 tumors in mice at 90 mg/kg. Type of experiment: functional. The procedure, abridged: (§1)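 Female athymic Balb/c-background mice (18-22 g) were implanted ip with 1 × 10^6 in vitro-propagated H-Ras-transformed Rat-1 fibroblasts. Dosing was ip, once daily for 7 days from day 1, with compound in 10% ethanol/sterile water given within 1 h of dissolution. Groups were typically 6 treated and 8 control mice. Read-out was median survival as %T/C, with ≥125% counted active (Gehan's generalized Wilcoxon test).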

The subject of another experiment is Rat1. Description: Inhibition of anchorage independent growth of H-Ras transformed Rat-1 cells. The format is functional, cell-based.
Experiment [3] concerns the target T1, Protein farnesyltransferase. Description: Inhibitory activity against human purified recombinant farnesyltransferase (hFT). Type of experiment: protein-complex assay. An outline of the steps:
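Purified (>90%) recombinant human FT at 0.3 nM, with 10 μM ZnCl2. Activity was measured as incorporation of tritium from [3H]farnesyl pyrophosphate into recombinant human H-Ras. Result reported as IC50.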

Experiment [4] shares this target. The experiment in a line: Phenotypic reversion of H-Ras transformed NIH3T3 cells at 5 uM. The format is functional, cell-based. The note with it: Mus musculus.
Experiment [5] has the same target. The experiment in a line: Phenotypic reversion of H-Ras transformed NIH3T3 cells at 1.25 uM. The format is functional, cell-based. The note with it: Mus musculus.
For experiment [6], the system named is Mus musculus. The experiment in a line: In vivo antitumor activity against Rat-1 tumors in mice at 10 mg/kg. Type of experiment: functional. An outline of the steps: as §1
For experiment [7], the target named is T1, Protein farnesyltransferase. Description: Phenotypic reversion of H-Ras transformed NIH3T3 cells by the compound at a concentration of 10 uM. The format is functional, cell-based. Particulars: Mus musculus.
In experiment [8] the test system is Mus musculus. The experiment in a line: In vivo antitumor activity against Rat-1 tumors in mice at 30 mg/kg. Type of experiment: functional. The procedure, abridged:
as §1

Experiment [9] addresses T1, Protein farnesyltransferase. Description: Inhibition of human purified recombinant farnesyltransferase (hFT) at 15 uM. The format is protein-complex assay.
The target is the same in experiment [10]. Description: Phenotypic reversion of H-Ras transformed NIH3T3 cells at 1.25/5 uM. The note with it: Mus musculus. Type of experiment: functional, cell-based.

For `COCC[C@H]1CN(C(=O)c2cccc3ccccc23)CCN1C(=O)c1c[nH]cn1`, the inhibition (in general, the share of the control response that was lost under treatment) in experiment [1] was determined as 51%.

On to `O=C(Nc1ccc2c(c1)N(Cc1c[nH]cn1)CCN(C(=O)c1cccc3ccccc13)C2)c1ccccc1`, for which, in the experiment with Mus musculus [2], the T/C (commonly the result in the treated group divided by that in the control group, in per cent) was determined as 128%. Also, the EC50 (commonly the concentration that produces a half-maximal response) with Rat1 worked out at 300 nM. Besides, in experiment [3], the IC50 (in general, the midpoint of a concentration-inhibition curve) came to 28.5 nM. Besides, the Reversion activity in experiment [4] worked out at 75%; in [5] it was 0%.

Compound `O=C(Nc1ccc2c(c1)N(Cc1c[nH]cn1)CCN(C(=O)c1cccc3ccccc13)C2)C1CCCCC1` yielded an EC50 with Rat1 of 340 nM. The 50% inhibitory concentration (IC50) in experiment [3] turned out to be 18.1 nM. Also, the Reversion activity in experiment [4] came to 45%; in experiment [5], 0%. The compound further returned a T/C with Mus musculus [6] of 138%.

As for `O=C(c1cccc2ccccc12)N1CCN(CCc2c[nH]cn2)c2ccccc2C1`, the IC50 in experiment [3] worked out at 340 nM. The same compound displayed a Reversion activity in [7] of 20%.

Turning to `O=C(c1cccc2ccccc12)N1CCN(Cc2c[nH]cn2)c2ccccc2C1`, in the experiment with Rat1, a half-maximal effect (EC50) was put at 6000 nM. The IC50 in experiment [3] was found to be 460 nM. In addition, the Reversion activity in experiment [7] turned out to be 0%.

Turning to `O=C(c1cccc2ccccc12)N1CCN(Cc2c[nH]cn2)c2ccc(-c3ccccc3)cc2C1`, a half-maximal response in the experiment with Rat1 (EC50) required 1600 nM. Also, the Reversion activity was 90% in experiment [4] and 0% in experiment [5]. The T/C is recorded as 136% with Mus musculus [6] and 96% in the experiment with Mus musculus [8].

With `Cc1cccc2c1N(Cc1c[nH]cn1)CCN(C(=O)c1cccc3ccccc13)C2`, the EC50 with Rat1 was determined as 12000 nM. Further, the IC50 in [3] came to 350 nM. The Reversion activity in [4] was determined as 35%; in [5] it was 0%.

In the case of `O=C(c1ccccc1-c1ccccc1)N1CCN(Cc2c[nH]cn2)c2ccccc2C1`, the response in the experiment with Rat1 was half-maximal at 700 nM (EC50). In [7], this compound showed a Reversion activity of 25%.

`O=C(c1cccc2ccccc12)N1CCN(Cc2c[nH]cn2)c2ccc(-c3ccncc3)cc2C1` showed a T/C in the experiment on Mus musculus [2] of 108%. In the experiment on Rat1, the EC50 was found to be 200 nM. The IC50 in [3] worked out at 15.4 nM. Besides, the Reversion activity in experiment [4] came out at 95%; in experiment [5] it was 60%.

For `O=C(c1cccc2ccccc12)N1CCN(Cc2c[nH]cn2)Cc2ccccc21`, in the experiment with Rat1, the response was half-maximal at 3000 nM (EC50). Moreover, the Reversion activity in experiment [7] amounted to 0%.

On to `O=C(OCc1ccccc1)N1CCN(Cc2c[nH]cn2)c2ccc(-c3ccccc3)cc2C1`, for which, in [9], the inhibition came out at 55%. Also, the Reversion activity in experiment [4] and in experiment [10] was 0% each time.
